Data published in ChEMBL document CHEMBL1143636, “A series of bisaryl imidazolidin-2-ones has shown to be selective and orally active 5-HT2C receptor antagonists” (Bioorg Med Chem Lett, 2005).
Active and inactive are the calls of the source. The calls are words filed in the database; no cut-off is given here.

Columns and labels:
[1] = molecular target: 5-hydroxytryptamine receptor 2B (Homo sapiens, UniProt P41595); assay: Binding affinity for human 5-hydroxytryptamine 2B receptor expressed in HEK 293 cells using [3H]5-HT; assay type: cell-based, HEK293
Chain of 5-hydroxytryptamine receptor 2B (P41595 whole entry): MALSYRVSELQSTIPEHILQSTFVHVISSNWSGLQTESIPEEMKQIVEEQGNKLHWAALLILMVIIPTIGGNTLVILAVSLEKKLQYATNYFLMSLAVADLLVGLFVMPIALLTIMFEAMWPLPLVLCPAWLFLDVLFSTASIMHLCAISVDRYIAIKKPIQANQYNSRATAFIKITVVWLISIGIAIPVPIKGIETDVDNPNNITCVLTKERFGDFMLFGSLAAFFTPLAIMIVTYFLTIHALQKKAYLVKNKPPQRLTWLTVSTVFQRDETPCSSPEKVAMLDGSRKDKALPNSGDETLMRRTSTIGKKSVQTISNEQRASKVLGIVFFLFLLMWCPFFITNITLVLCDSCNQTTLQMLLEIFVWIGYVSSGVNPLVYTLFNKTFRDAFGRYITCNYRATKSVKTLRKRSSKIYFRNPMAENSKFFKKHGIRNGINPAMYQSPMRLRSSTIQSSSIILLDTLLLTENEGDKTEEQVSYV

[2] = molecular target: 5-hydroxytryptamine receptor 2A (Homo sapiens, UniProt P28223); assay: Binding affinity for human 5-hydroxytryptamine 2A receptor expressed in HEK 293 cells using [3H]ketanserin; assay type: cell-based, HEK293
Chain of 5-hydroxytryptamine receptor 2A (P28223 whole entry): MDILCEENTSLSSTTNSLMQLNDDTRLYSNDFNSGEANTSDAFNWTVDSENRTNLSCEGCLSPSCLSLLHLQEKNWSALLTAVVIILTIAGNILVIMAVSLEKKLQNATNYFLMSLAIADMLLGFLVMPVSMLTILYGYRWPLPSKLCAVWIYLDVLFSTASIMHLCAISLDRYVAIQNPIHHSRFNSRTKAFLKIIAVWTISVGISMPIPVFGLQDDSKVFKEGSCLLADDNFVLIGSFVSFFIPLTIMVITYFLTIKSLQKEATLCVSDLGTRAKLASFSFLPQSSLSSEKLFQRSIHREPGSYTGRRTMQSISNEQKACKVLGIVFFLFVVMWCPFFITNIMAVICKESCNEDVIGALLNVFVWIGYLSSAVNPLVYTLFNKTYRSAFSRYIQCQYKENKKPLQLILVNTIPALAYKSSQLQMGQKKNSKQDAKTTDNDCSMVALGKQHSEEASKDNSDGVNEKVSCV

[3] = molecular target: T1, 5-hydroxytryptamine receptor 2C (Homo sapiens, UniProt P28335); assay: Binding affinity for human 5-hydroxytryptamine 2C receptor expressed in HEK 293 cells using [3H]mesulergine; assay type: cell-based, HEK293
T1 sequence (P28335 whole entry): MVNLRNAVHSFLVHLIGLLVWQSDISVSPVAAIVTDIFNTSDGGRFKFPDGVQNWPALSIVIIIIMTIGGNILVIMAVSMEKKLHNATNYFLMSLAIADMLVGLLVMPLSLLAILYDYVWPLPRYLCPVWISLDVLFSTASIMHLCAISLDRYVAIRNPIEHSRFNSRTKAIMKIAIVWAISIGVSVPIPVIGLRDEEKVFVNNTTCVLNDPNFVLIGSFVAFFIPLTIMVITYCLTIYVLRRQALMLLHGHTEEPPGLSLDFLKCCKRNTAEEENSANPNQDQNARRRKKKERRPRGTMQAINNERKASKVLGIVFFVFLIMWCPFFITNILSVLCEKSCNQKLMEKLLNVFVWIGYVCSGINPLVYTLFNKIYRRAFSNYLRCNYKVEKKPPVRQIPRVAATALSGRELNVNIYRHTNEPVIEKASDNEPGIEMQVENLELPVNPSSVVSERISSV

Rattus norvegicus [4] = assay: Percentage reversal at 10 mg/kg po of mCPP (7 mg/kg i.p.) induced hypolocomotion; assay type: functional
In short: (§1)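 Rats were given the test compound orally at 10 mg/kg. mCPP, a 5-HT2C agonist, was given at 7 mg/kg ip 20 min before testing to induce hypolocomotion. The read-out was the percentage reversal of mCPP-induced hypolocomotion.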

Rattus norvegicus [5] = assay: Percentage reversal at 10 mg/kg po of mCPP (7 mg/kg i.p.) induced hypolocomotion; IA = in active; assay type: functional, organism-based; design: dose 10 mg/kg; in short: as §1
Rattus norvegicus [6] = assay: Dose of compound required to reverse mCPP (7 mg/kg i.p.) induced hypolocomotion by 50%; assay type: functional
In short: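 In rats, hypolocomotion was induced with the 5-HT2C agonist mCPP at 7 mg/kg ip, given 30 min pretest. The value is the compound dose that reversed the mCPP-induced hypolocomotion by 50%.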

Rattus norvegicus [7] = assay: Percentage reversal at 10 mg/kg po of mCPP (7 mg/kg i.p.) induced hypolocomotion; in active; assay type: functional, organism-based; design: dose 10 mg/kg; in short: as §1
[8] = In vivo clearance in rat was determined; assay type: ADME, organism-based

COc1ccc(N2CCN(c3cccc(F)c3)C2=O)cc1OCCN(C)C
Ki [1]: 1580 nM
Ki [2]: 2510 nM
Ki [3]: 3.98 nM
Reversal (Rattus norvegicus [4]): 40%

COc1ccc(N2CCN(c3cccc(Cl)c3Cl)C2=O)cc1OCCN1CCCCC1
Ki [1]: 1260 nM
Ki [2]: 1580 nM
Ki [3]: 10 nM
Reversal (Rattus norvegicus [5]): inactive

COc1cc2c(cc1OCCN1CCCCC1)N(C(=O)/C=C/c1ccccc1Cl)CC2
Ki [1]: 126 nM
Ki [2]: 398 nM
Ki [3]: 0.631 nM
Reversal (Rattus norvegicus [4]): 71%

COc1ccc(N2CCN(c3cccc(F)c3)C2=O)cc1OCCO
Ki [1]: 1260 nM
Ki [2]: > 10000 nM
Ki [3]: 1260 nM

Cc1cc2c(cc1Cl)N(C(=O)Nc1ccc(Oc3cccnc3C)nc1)CC2 [SB-242084]
ID50 (Rattus norvegicus [6]): 2 mg/kg

COc1ccc(N2CCN(c3ccc(Cl)c(Cl)c3)C2=O)cc1OCCN1CCOCC1
Ki [1]: 316 nM
Ki [2]: > 5010 nM
Ki [3]: 3.16 nM
Reversal (Rattus norvegicus [4]): 7%

Cc1cc2c(cc1C(F)(F)F)N(C(=O)Nc1ccc(Oc3cccnc3C)nc1)CC2 [SB-243213]
ID50 (Rattus norvegicus [6]): 0.7 mg/kg

COc1ccc(N2CCN(c3ccc(C)c(C(F)(F)F)c3)C2=O)cc1OCCN1CCOCC1
Ki [1]: 126 nM
Ki [2]: 3160 nM
Ki [3]: 7.94 nM
Reversal (Rattus norvegicus [7]): inactive

COc1ccc(N2CCN(c3ccccc3Cl)C2=O)cc1OCCN1CCCCC1
Ki [1]: > 7940 nM
Ki [2]: 3980 nM
Ki [3]: 31.6 nM

COc1ccc(N2CCN(c3ccc(Cl)c(Cl)c3)C2=O)cc1OCCN1CCCCC1
Ki [1]: 316 nM
Ki [2]: 631 nM
Ki [3]: 0.794 nM
clearance [8]: 45 mL/min/kg
Reversal (Rattus norvegicus [4]): 75%

O=C1N(c2ccc(OCc3ccccn3)nc2)CCN1c1ccc(Cl)c(Cl)c1
Ki [1]: > 6310 nM
Ki [2]: > 10000 nM
Ki [3]: 398 nM

COc1ccc(N2CCN(c3cc(F)cc(F)c3)C2=O)cc1OCCN1CCCCC1
Ki [1]: > 5010 nM
Ki [2]: > 10000 nM
Ki [3]: 1 nM
Reversal (Rattus norvegicus [4]): 40%

O=C1N(c2ccc(OCCN3CCCCC3)nc2)CCN1c1ccc(Cl)c(Cl)c1
Ki [1]: 158 nM
Ki [2]: 1000 nM
Ki [3]: 25.1 nM

COc1ccc(-n2ccn(-c3cc(F)cc(F)c3)c2=O)cc1OCCN1CCCCC1
Ki [1]: > 7940 nM
Ki [2]: > 10000 nM
Ki [3]: 7.94 nM

COc1ccc(N2CC(=O)N(c3cccc(F)c3)C2=O)cc1OCCN1CCCCC1
Ki [1]: > 6310 nM
Ki [2]: > 10000 nM
Ki [3]: 50.1 nM

COc1ccc(N2CCN(c3ccccc3)C2=O)cc1OCCN1CCCCC1
Ki [1]: 1260 nM
Ki [2]: 2510 nM
Ki [3]: 1.26 nM
Reversal (Rattus norvegicus [7]): inactive

COc1ccc(-n2ccn(-c3cccc(F)c3)c2=O)cc1OCCN1CCCCC1
Ki [1]: 2000 nM
Ki [2]: > 1000 nM
Ki [3]: 6.31 nM
Reversal (Rattus norvegicus [7]): inactive

COc1ccc(N2CCN(c3cccc(F)c3)C2=O)cc1OCCN1CCOCC1
Ki [1]: 794 nM
Ki [2]: > 6310 nM
Ki [3]: 12.6 nM
clearance [8]: > 120 mL/min/kg
Reversal (Rattus norvegicus [4]): 10%

COc1ccc(N2CCN(c3ccc(Cl)c(Cl)c3)C2=O)cc1OCCN(C)C
Ki [2]: 501 nM
Ki [3]: 1.26 nM
Reversal (Rattus norvegicus [7]): inactive

COc1ccc(N2CCN(c3cccc(F)c3)C2=O)cc1OCCN1CCCCC1
Ki [1]: 501 nM
Ki [2]: 2000 nM
Ki [3]: 1.58 nM
clearance [8]: > 120 mL/min/kg
Reversal (Rattus norvegicus [4]): 7%

Cc1cc2c(cc1C(F)(F)F)N(C(=O)Nc1ccc(OCc3ccccn3)nc1)CC2
ID50 (Rattus norvegicus [6]): 1 mg/kg

COc1ccc(N2CCN(c3ccc(C)c(C(F)(F)F)c3)C2=O)cc1OCCN1CCCCC1
Ki [1]: 79.4 nM
Ki [2]: 398 nM
Ki [3]: 2 nM
Reversal (Rattus norvegicus [7]): inactive
